Measurements from ChEMBL document CHEMBL4665711, “Synthesis of (Z)-3-(arylamino)-1-(3-phenylimidazo[1,5-a]pyridin-1-yl)prop-2-en-1-ones as potential cytotoxic agents” (Bioorg Med Chem Lett, 2020).
pIC50: −log10 of the molar value.

Columns and labels:
HCT-116 = assay: Cytotoxicity against human HCT-116 cells assessed as reduction in cell viability incubated for 48 hrs by MTT assay; assay type: functional, cell-based; settings: HCT-116, 48 h
Outline: (§1)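 Cancer cell lines were exposed to drug for 48 h, and the 50% inhibitory concentration was determined. Values are averages of three individual experiments. A549, HCT-116, BT-474 and MDA-MB-231 are human lines; B16F10 is a murine melanoma line.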

MDA-MB-231 = assay: Cytotoxicity against human MDA-MB-231 cells assessed as reduction in cell viability incubated for 48 hrs by MTT assay; assay type: functional, cell-based; settings: MDA-MB-231, 48 h; outline: as §1
B16-F10 = assay: Cytotoxicity against mouse B16-F10 cells assessed as reduction in cell viability incubated for 48 hrs by MTT assay; assay type: functional, cell-based; settings: B16-F10, 48 h; outline: as §1
A549 = assay: Cytotoxicity against human A549 cells assessed as reduction in cell viability incubated for 48 hrs by MTT assay; assay type: functional, cell-based; settings: A549, 48 h; outline: as §1
BT-474 = assay: Cytotoxicity against human BT-474 cells assessed as reduction in cell viability incubated for 48 hrs by MTT assay; assay type: functional, cell-based; settings: BT-474, 48 h; outline: as §1
[1] = Cytotoxicity against human lung cancer cells assessed as reduction in cell viability incubated for 48 hrs by MTT assay; assay type: functional; settings: Lung cancer cell line
[2] = Cytotoxicity against human lung cancer cells assessed as reduction in cell viability incubated for 24 hrs by MTT assay; assay type: functional; settings: Lung cancer cell line
[3] = Cytotoxicity against human breast cancer cells assessed as reduction in cell viability incubated for 24 hrs by MTT assay; assay type: functional; settings: Breast cancer cell line

SMILES: COc1ccc(N/C=C\C(=O)c2nc(-c3ccc(F)cc3)n3ccccc23)cc1
- pIC50 (HCT-116): < 4.52
- pIC50 (MDA-MB-231): < 4.52
- pIC50 (B16-F10): 5.59
- pIC50 (A549): 4.72
- pIC50 (BT-474): 4.80

SMILES: COc1ccc(N/C=C\C(=O)c2nc(-c3ccc(OC)cc3)n3ccccc23)cc1
- pIC50 (HCT-116): < 4.52
- pIC50 (MDA-MB-231): < 4.52
- pIC50 (B16-F10): 5.67
- pIC50 (BT-474): 4.81

SMILES: COc1ccc(-c2nc(C(=O)/C=C\Nc3ccc(F)cc3)c3ccccn23)cc1
- pIC50 (HCT-116): < 4.52
- pIC50 (MDA-MB-231): < 4.52
- pIC50 (B16-F10): < 4.52
- pIC50 (A549): < 4.52
- pIC50 (BT-474): < 4.52

SMILES: Cc1cc2cc(N/C=C\C(=O)c3nc(-c4ccc(F)cc4)n4ccccc34)ccc2[nH]1
- pIC50 (HCT-116): < 4.52
- pIC50 (MDA-MB-231): < 4.52
- pIC50 (B16-F10): < 4.52
- pIC50 (A549): < 4.52
- pIC50 (BT-474): < 4.52

SMILES: O=C(/C=C\Nc1ccc2[nH]ccc2c1)c1nc(-c2ccc(C(F)(F)F)cc2)n2ccccc12
- pIC50 (HCT-116): 4.57
- pIC50 (MDA-MB-231): 5.93
- pIC50 (B16-F10): 4.74
- pIC50 (A549): 5.28
- pIC50 (BT-474): 5.28

SMILES: O=C(/C=C\Nc1ccc(O)cc1)c1cn(-c2ccccc2)nc1-c1ccc(F)cc1
- pIC50 [1]: 5.82

SMILES: O=C(/C=C\Nc1ccc(F)cc1)c1nc(-c2ccc(C(F)(F)F)cc2)n2ccccc12
- pIC50 (HCT-116): < 4.52
- pIC50 (MDA-MB-231): < 4.52
- pIC50 (B16-F10): < 4.52
- pIC50 (A549): < 4.52
- pIC50 (BT-474): < 4.52

SMILES: COc1ccc(N/C=C\C(=O)c2nc(-c3ccc(C(F)(F)F)cc3)n3ccccc23)cc1
- pIC50 (HCT-116): 5.11
- pIC50 (MDA-MB-231): < 4.52
- pIC50 (B16-F10): < 4.52
- pIC50 (A549): 4.66
- pIC50 (BT-474): < 4.52

SMILES: COc1ccc(-c2nc(C(=O)/C=C\Nc3ccc(Cl)cc3)c3ccccn23)cc1
- pIC50 (HCT-116): < 4.52
- pIC50 (MDA-MB-231): < 4.52
- pIC50 (B16-F10): 5.91
- pIC50 (BT-474): 4.43

SMILES: O=C1Nc2ccccc2/C1=C\c1nc(-c2ccccc2F)n2ccccc12
- GI50 [2]: 3.46 µM

SMILES: O=C(/C=C\Nc1ccc(F)cc1)c1nc(-c2ccc(F)cc2)n2ccccc12
- pIC50 (HCT-116): < 4.52
- pIC50 (MDA-MB-231): 4.60
- pIC50 (B16-F10): < 4.52
- pIC50 (A549): 4.88
- pIC50 (BT-474): 4.77

SMILES: O=C(/C=C\Nc1ccc2cc[nH]c2c1)c1nc(-c2ccc(C(F)(F)F)cc2)n2ccccc12
- pIC50 (HCT-116): < 4.52
- pIC50 (MDA-MB-231): < 4.52
- pIC50 (B16-F10): < 4.52
- pIC50 (A549): < 4.52
- pIC50 (BT-474): < 4.52

SMILES: Fc1ccccc1-c1nc(-c2nc3ccc(C(F)(F)F)cc3[nH]2)c2ccccn12
- GI50 [3]: 1.37 µM

SMILES: COc1ccc(N/C=C\C(=O)c2nc(-c3ccc(F)cc3)n3ccccc23)cc1OC
- pIC50 (HCT-116): < 4.52
- pIC50 (MDA-MB-231): < 4.52
- pIC50 (B16-F10): < 4.52
- pIC50 (A549): < 4.52
- pIC50 (BT-474): < 4.52

SMILES: COc1ccc(N/C=C\C(=O)c2nc(-c3ccccc3)n3ccccc23)cc1
- pIC50 (HCT-116): 5.15
- pIC50 (MDA-MB-231): 4.55
- pIC50 (B16-F10): 5.75
- pIC50 (A549): < 4.52
- pIC50 (BT-474): 4.89

SMILES: O=C(/C=C\Nc1cnc2ccccc2c1)c1nc(-c2ccccc2)n2ccccc12
- pIC50 (HCT-116): < 4.52
- pIC50 (MDA-MB-231): 4.91
- pIC50 (B16-F10): 5.42
- pIC50 (A549): < 4.52
- pIC50 (BT-474): 4.71

SMILES: COc1ccc(N/C=C\C(=O)c2nc(-c3ccc(C(F)(F)F)cc3)n3ccccc23)cc1OC
- pIC50 (HCT-116): < 4.52
- pIC50 (MDA-MB-231): < 4.52
- pIC50 (B16-F10): < 4.52
- pIC50 (A549): < 4.52
- pIC50 (BT-474): < 4.52

SMILES: O=C(/C=C\Nc1cnc2ccccc2c1)c1nc(-c2ccc(C(F)(F)F)cc2)n2ccccc12
- pIC50 (HCT-116): < 4.52
- pIC50 (MDA-MB-231): < 4.52
- pIC50 (B16-F10): < 4.52
- pIC50 (A549): < 4.52
- pIC50 (BT-474): < 4.52

SMILES: COC(=O)Nc1nc2cc(C(=O)c3cccs3)ccc2[nH]1 [NOCODAZOLE]
- pIC50 (HCT-116): 5.55
- pIC50 (MDA-MB-231): 5.74
- pIC50 (B16-F10): 5.51
- pIC50 (A549): 5.44
- pIC50 (BT-474): 5.57

SMILES: COc1ccc(-c2nc(C(=O)/C=C\Nc3ccc4[nH]ccc4c3)c3ccccn23)cc1
- pIC50 (HCT-116): 4.76
- pIC50 (MDA-MB-231): 4.54
- pIC50 (B16-F10): 5.29
- pIC50 (A549): 5.32
- pIC50 (BT-474): 4.89

SMILES: O=C(/C=C\Nc1ccc(Cl)cc1)c1nc(-c2ccc(C(F)(F)F)cc2)n2ccccc12
- pIC50 (HCT-116): 4.94
- pIC50 (MDA-MB-231): 5.42
- pIC50 (B16-F10): < 4.52
- pIC50 (A549): 4.73
- pIC50 (BT-474): 5.42
